Reference: ChEMBL document CHEMBL1144398, “Structure-based design, parallel synthesis, structure-activity relationship, and molecular modeling studies of thiocarbamates, new potent non-nucleoside HIV-1 reverse transcriptase inhibitor isosteres of phenethylthiazolylthiourea derivatives” (J Med Chem, 2005)

Key:
MT4 [1] = test: Effective concentration require to protect MT-4 cells from human immunodeficiency virus type 1 induced cytopathogenicity was determined by MTT method; assay type: functional, cell-based
How it was run: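 MT-4 cells infected with HIV-1, with test compounds added. Protection from virus-induced cytopathogenicity was read by MTT. EC50 is the concentration giving 50% protection. Values are means of three separate experiments, with variation among triplicates under 10%. Trovirdine served as the reference.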

MT4 [2] = test: Effective concentration require to protect MT-4 cells from HIV-1 Y181C mutant induced cytopathogenicity was determined by MTT method; assay type: functional, cell-based, Homo sapiens
How it was run: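 HIV-1 strains carrying the Y181C RT mutation in MT-4 cells. EC50 is the concentration giving 50% protection from virus-induced cytopathogenicity, read out by MTT. Trovirdine was run as the reference. Values are means of three separate experiments.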

C8166 = test: Effective concentration required to reduce the amount of p24 antigen levels in wild type human immunodeficiency virus type 1 infected C8166 cultures; assay type: functional
How it was run: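 C8166 cultures infected with wild-type HIV-1. p24 antigen in the cultures was measured after compound treatment, and EC90 is the concentration that reduces p24 by 90%. Trovirdine served as the reference.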

MT4 [3] = test: Cytotoxic concentration required to reduce the viability of mock infected MT-4 cells determined by MTT method; assay type: functional; conditions: Homo sapiens
How it was run: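 Viability of mock-infected MT-4 cells, assayed in parallel with the antiviral test, read by MTT. CC50 is the concentration that lowers viability by 50%. Values are means of three separate experiments, with variation among triplicates under 10%. The highest concentration tested was 100 µM.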

MT4 [4] = test: Ratio of CC50 to that of EC50 determined in MT-4 cells; assay type: functional
How it was run: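 Selectivity index, calculated as CC50/EC50. CC50 came from MTT viability of mock-infected MT-4 cells and EC50 from MTT-read protection of HIV-1-infected MT-4 cells from cytopathogenicity, with both run in parallel. Values are means of three experiments.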

[5] = molecular target: Human immunodeficiency virus type 1 reverse transcriptase (Human immunodeficiency virus 1, UniProt Q72547, Y181C); test: Inhibitory concentration against HIV-1 mutant reverse transcriptase (Y181C)
[6] = molecular target: Human immunodeficiency virus type 1 reverse transcriptase (Human immunodeficiency virus 1, UniProt Q72547, K103N/Y181C); test: Inhibitory concentration against HIV-1 mutant reverse transcriptase (K103N+Y181C)
[7] = molecular target: T1, Human immunodeficiency virus type 1 reverse transcriptase (Human immunodeficiency virus 1, UniProt Q72547); test: Inhibitory concentration against HIV-1 mutant reverse transcriptase (K103R)
[8] = molecular target: T1, Human immunodeficiency virus type 1 reverse transcriptase; test: Inhibitory concentration against HIV-1 wild type reverse transcriptase (IIIB)
[9] = molecular target: T1, Human immunodeficiency virus type 1 reverse transcriptase; test: Inhibitory concentration against HIV-1 virion reverse transcriptase

O=C1c2ccccc2C(=O)N1CCOC(=S)Nc1ccc(Br)cc1
EC50 (MT4 [1]): 0.03 µM
EC50 (MT4 [2]): 2.4 µM
EC90 (C8166): 0.015 µM
CC50 (MT4 [3]): > 100 µM
SI (MT4 [4]): >3333

O=C1C2CC=CCC2C(=O)N1CCOC(=S)Nc1ccc(Cl)cc1 (centres undefined)
EC50 (MT4 [1]): 9.4 µM
CC50 (MT4 [3]): > 100 µM
SI (MT4 [4]): >10.6

O=C1c2ccccc2C(=O)N1CCCOC(=S)Nc1ccc([N+](=O)[O-])cc1
EC50 (MT4 [1]): 19 µM
CC50 (MT4 [3]): ≥ 100 µM
SI (MT4 [4]): >=5.3

Cl.S=C(NCCc1ccccn1)Nc1ccc(Br)cn1 [TROVIRDINE HYDROCHLORIDE]
EC50 (MT4 [1]): 0.02 µM
IC50 [5]: 15 µM
IC50 [6]: > 20 µM
EC50 (MT4 [2]): 1.2 µM
IC50 [7]: > 20 µM
EC90 (C8166): 0.015 µM
IC50 [8]: 1.03 µM
CC50 (MT4 [3]): 60 µM
SI (MT4 [4]): 3000

COc1ccccc1/N=C(/S)OCCNC(=O)c1ccccc1C(=O)O
EC50 (MT4 [1]): 65 µM
CC50 (MT4 [3]): > 100 µM
SI (MT4 [4]): >1.5

CC(CN1C(=O)c2ccccc2C1=O)O/C(S)=N/c1ccc(Cl)cc1 (centres undefined)
EC50 (MT4 [1]): 1.7 µM
CC50 (MT4 [3]): > 100 µM
SI (MT4 [4]): >58.8

Cc1ccc2c(c1)C(=O)N(CCO/C(S)=N/c1ccc([N+](=O)[O-])cc1)C2=O
EC50 (MT4 [1]): 0.01 µM
CC50 (MT4 [3]): 80 µM
SI (MT4 [4]): >8000

O=C(O)c1ccccc1C(=O)NCCO/C(S)=N\c1ccc(Br)cc1
EC50 (MT4 [1]): 0.1 µM
CC50 (MT4 [3]): > 100 µM
SI (MT4 [4]): >1000

Cc1cccc2c1C(=O)N(CCO/C(S)=N/c1ccc(Cl)cc1)C2=O
EC50 (MT4 [1]): 0.05 µM
CC50 (MT4 [3]): > 100 µM
SI (MT4 [4]): >2000

Cc1cccc(NC(=S)OCCNC(=O)c2ccccc2C(=O)O)c1
EC50 (MT4 [1]): 5 µM
CC50 (MT4 [3]): > 100 µM
SI (MT4 [4]): >20

Cc1ccccc1/N=C(/S)OCCN1C(=O)c2ccccc2C1=O
EC50 (MT4 [1]): 3.7 µM
CC50 (MT4 [3]): > 100 µM
SI (MT4 [4]): >27

Cc1ccc(/N=C(\S)OC(C)CN2C(=O)c3ccccc3C2=O)cc1 (centres undefined)
EC50 (MT4 [1]): 48 µM
CC50 (MT4 [3]): > 100 µM
SI (MT4 [4]): >2.1

COc1ccc(NC(=S)OCCNC(=O)c2ccccc2C(=O)O)cc1
EC50 (MT4 [1]): 0.2 µM
CC50 (MT4 [3]): > 100 µM
SI (MT4 [4]): >500

O=C1c2ccccc2C(=O)N1CCOC(=S)Nc1ccccc1
EC50 (MT4 [1]): 1.2 µM
IC50 [9]: 0.6 µM
CC50 (MT4 [3]): > 100 µM
SI (MT4 [4]): >83.3

N#Cc1ccc(NC(=S)OCCN2C(=O)c3ccccc3C2=O)cc1
EC50 (MT4 [1]): 0.07 µM
EC50 (MT4 [2]): 5.9 µM
EC90 (C8166): 0.1 µM
CC50 (MT4 [3]): > 100 µM
SI (MT4 [4]): >1429

O=C(O)c1ccccc1C(=O)NCCO/C(S)=N\c1cccc(Cl)c1
EC50 (MT4 [1]): 3 µM
CC50 (MT4 [3]): > 100 µM
SI (MT4 [4]): >33.3
